# Legend:
# [1] = target: Peptidyl-prolyl cis-trans isomerase FKBP1A (Homo sapiens, UniProt P62942)
# [2] = Metabolic stability in human liver microsomes; type: ADME, Microsome
# How it was run: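 Pooled human liver microsomes with an NADPH-generating system (DETAPAC, NADP+, glucose-6-phosphate, G6P dehydrogenase) in 50 mM potassium phosphate pH 7.4. Started by adding compound from a 5 mM stock (FK506 stock 0.5 mM). Aliquots taken at 0, 10, 25, 40 and 60 min and extracted with dichloromethane/isopropanol 3:1. Half-life determined.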
# [3] = Inhibition of testosterone 6-hydroxylase; parameters: species or system Homo sapiens
# How it was run: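 Pooled human liver microsomes with an NADPH-generating system (DETAPAC, NADP+, glucose-6-phosphate, G6P dehydrogenase) in 50 mM potassium phosphate pH 7.4. Compound added, then testosterone substrate; 10 min shaking at 37 °C, stopped with cold ethyl acetate. Read-out is 6-hydroxytestosterone formation. IC50 estimated, or determined in detail for some compounds.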
# Peptidyl-prolyl cis-trans isomerase FKBP1A, sequence (P62942 whole entry): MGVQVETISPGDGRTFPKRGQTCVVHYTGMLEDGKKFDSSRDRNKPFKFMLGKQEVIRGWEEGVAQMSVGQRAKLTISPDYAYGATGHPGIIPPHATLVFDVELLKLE
Kd [1],half-life [2],IC50 [3],Compound
231 µM,–,–,Cc1ccc(OCC(=O)N2CCOCC2)cc1C
100 µM,–,–,CC(C)c1ccc(OCC(=O)N2CCOCC2)cc1
357 µM,–,–,O=C(COc1ccccc1F)N1CCOCC1
576 µM,–,–,O=C(COc1ccc(F)cc1)N1CCOCC1
> 1400 µM,–,–,O=C(CSc1ccc2ccccc2c1)N1CCOCC1
> 5000 µM,–,–,COc1cc(CNCc2cccs2)ccc1OCC(=O)N1CCOCC1
–,40 min,–,COC(=O)C1COCCN1C(=O)CSc1ccc(C(C)C)cc1 (configuration not stated)
426 µM,> 60 min,–,CC(C)c1ccc(SCC(=O)N2CCOCC2C(=O)O)cc1 (configuration not stated)
5.6 µM,40 min,810 nM,CC(C)c1ccc(SCC(=O)N2CCOCC2C(=O)OCCCc2cccnc2)cc1 (configuration not stated)
1280 µM,–,–,CC(C)c1ccc(S(=O)(=O)CC(=O)N2CCOCC2C(=O)OCCCc2ccc[n+]([O-])c2)cc1 (configuration not stated)
> 4000 µM,–,–,CSc1ccccc1NC(=O)Cn1c(-c2cscn2)nc2ccccc21
> 1500 µM,–,–,Cc1cc(OCC(=O)N2CCOCC2)ccc1NC(=O)OCc1ccccc1
> 2500 µM,–,–,Cc1ccc(C(C)C)c(OCCNC(=O)c2ccccc2OCC(=O)N2CCOCC2)c1
755 µM,–,–,O=C(COc1cccc(Cl)c1)N1CCOCC1
231 µM,–,–,Cc1cc(OCC(=O)N2CCOCC2)cc(C)c1Cl
> 1500 µM,–,–,Cc1cc(C)c(OCC(=O)N2CCOCC2)c(C)c1
552 µM,–,–,CC(=O)c1cccc(NS(=O)(=O)N2CCCCC2)c1
123 µM,–,–,CCc1ccc(OCC(=O)N2CCOCC2)cc1
167 µM,–,–,O=[N+]([O-])c1ccc(NS(=O)(=O)N2CCCCC2)cc1
> 1000 µM,–,–,Cc1cc(C)c(C)c(OCC(=O)N2CCOCC2)c1
> 3000 µM,–,–,c1ccc2c(c1)nc(-c1cscn1)n2Cc1ccc(-c2nnn[nH]2)cc1
289 µM,–,–,Cc1ccc(NS(=O)(=O)N2CCCCC2)cc1
> 1500 µM,–,–,CCc1ccccc1OCC(=O)N1CCOCC1

Kd [1],half-life [2],IC50 [3],Compound
> 1000 µM,–,–,CC(C)NS(=O)(=O)c1ccc(OCC(=O)N2CCOCC2)cc1
576 µM,–,–,CCOc1ccc(OCC(=O)N2CCOCC2)cc1
> 1000 µM,–,–,Cc1ccc(NS(=O)(=O)c2ccc(OCC(=O)N3CCOCC3)cc2)cc1
576 µM,–,–,O=C(COc1ccc2c(c1)OCO2)N1CCOCC1
> 5000 µM,–,–,Cc1ccc(OCC(=O)N2CC(C)OC(C)C2)cc1C (configuration not stated)
> 1860 µM,–,–,Cc1cc(C)cc(NS(=O)(=O)N2CCCCC2)c1
> 2500 µM,–,–,CC(C)c1ccccc1OCC(=O)N1CCOCC1
> 1230 µM,–,–,CCOc1ccc(NS(=O)(=O)N2CCCCC2)cc1
> 3700 µM,–,–,Cc1ccc(Cl)cc1NS(=O)(=O)N1CCCCC1
> 3700 µM,–,–,O=S(=O)(Nc1ccc2c(c1)oc1ccccc12)N1CCCCC1
> 5000 µM,–,–,Nc1cccc(OCC(=O)N2CCOCC2)c1
576 µM,–,–,Cc1cc(S(=O)(=O)N2CCCC2)ccc1OCC(=O)N1CCOCC1
505 µM,–,–,COC(=O)C1COCCN1C(=O)CS(=O)(=O)c1ccc(C(C)C)cc1 (configuration not stated)
15 µM,–,–,Cc1ccc(SCC(=O)N2CCOCC2)cc1
576 µM,–,–,Cc1cc(S(=O)(=O)Nc2cccc(C(F)(F)F)c2)ccc1OCC(=O)N1CCOCC1
> 3700 µM,–,–,COc1cc2c(cc1NS(=O)(=O)N1CCCCC1)oc1ccccc12
204 µM,40 min,–,COc1ccc(CCC(=O)N2CCOCC2)cc1
15.3 µM,–,–,O=C(CSc1ccccc1)N1CCOCC1
190 µM,40 min,–,COC(=O)C1COCCN1C(=O)C(F)(F)Sc1ccc(C(C)C)cc1 (configuration not stated)
453 µM,–,–,O=C(O)c1cc(C(F)(F)F)ccc1SCC(=O)N1CCOCC1
2.8 µM,–,–,CC(C)c1ccc(SC(F)(F)C(=O)N2CCOCC2)cc1
> 4000 µM,–,–,O=C(Cn1c(-c2cscn2)nc2ccccc21)Nc1ccc(Cl)cc1
98 µM,–,–,Nc1nc(-c2nc3ccccc3[nH]2)cs1

Kd [1],half-life [2],IC50 [3],Compound
357 µM,–,–,COc1ccc(OCC(=O)N2CCOCC2)cc1
450 µM,–,–,O=C(COc1cc(Cl)c(Cl)cc1Cl)N1CCOCC1
> 1500 µM,–,–,O=C(Nc1ccc(OCC(=O)N2CCOCC2)cc1)c1ccccc1F
726 µM,–,–,CC1CN(C(=O)CSc2ccccc2)CC(C)O1 (configuration not stated)
> 4000 µM,–,–,Cc1ccc(SCC(=O)N2CC(C)OC(C)C2)cc1 (configuration not stated)
> 1030 µM,–,–,O=C(COc1ccccc1)N1CCOCC1
> 1000 µM,–,–,Cc1cc(Cl)ccc1OCC(=O)N1CCOCC1
39 µM,–,–,Cc1nnc(SCC2=NOCC2)n1-c1ccccc1
> 1400 µM,–,–,Cc1ccc2cccc(SCC(=O)N3CCOCC3)c2n1
> 4000 µM,–,–,N#Cc1ccccc1Cn1c(-c2cscn2)nc2ccccc21
> 4000 µM,–,–,Fc1ccc(Cn2c(-c3cscn3)nc3ccccc32)c(Cl)c1
3 µM,40 min,–,COC(=O)[C@@H]1CCCCN1C(=O)C(=O)c1cc(OC)c(OC)c(OC)c1
755 µM,–,–,CCCCNS(=O)(=O)c1ccc(OCC(=O)N2CCOCC2)cc1
755 µM,–,–,O=C(COc1ccc(S(=O)(=O)NC2CCCC2)cc1)N1CCOCC1
> 5000 µM,–,–,O=C(Nc1cccc(Cl)c1Cl)c1ccccc1OCC(=O)N1CCOCC1
> 3000 µM,–,–,Brc1ccccc1Cn1c(-c2cscn2)nc2ccccc21
319 µM,–,–,O=S(=O)(Nc1ccc(F)cc1)N1CCCCC1
> 1400 µM,–,–,O=C(CSc1cccc2cccnc12)N1CCOCC1
> 4000 µM,–,–,Clc1cccc(Cl)c1Cn1c(-c2cscn2)nc2ccccc21
> 3000 µM,–,–,FC(F)(F)c1cccc(Cn2c(-c3cscn3)nc3ccccc32)c1
> 4000 µM,–,–,O=C(Cn1c(-c2cscn2)nc2ccccc21)Nc1ccccc1F
> 2500 µM,–,–,O=C(Nc1ccc(OCC(=O)N2CCOCC2)cc1)c1ccccc1Cl
> 1000 µM,–,–,Cc1ccc(OCC(=O)N2CCOCC2)c(C)c1

Kd [1],half-life [2],IC50 [3],Compound
155 µM,–,–,O=S(=O)(Nc1cc(Cl)cc(Cl)c1)N1CCCCC1
755 µM,–,–,Cc1ccc(-c2ccc(OCC(=O)N3CCOCC3)cc2)cc1
> 1030 µM,–,–,O=C(COc1ccc(Cl)cc1Cl)N1CCOCC1
287 µM,–,–,Cc1ccc(NS(=O)(=O)N2CCCCC2)c(C)c1
187 µM,–,–,Cc1cc(OCC(=O)N2CCOCC2)ccc1C(C)C
> 5000 µM,–,–,CC1CN(C(=O)COc2ccccc2Cl)CC(C)O1 (configuration not stated)
15 µM,–,–,O=C(CSc1ccc(Cl)cc1)N1CCOCC1
> 3700 µM,–,–,O=C(O)c1ccccc1SCC(=O)N1CCOCC1
> 5000 µM,–,–,O=C(Nc1ccc(OCC(=O)N2CCOCC2)cc1)c1cccnc1
> 4000 µM,–,–,CC(C)c1ccc(SCC(=O)O)cc1
135 µM,–,–,Cc1ccc(NS(=O)(=O)N2CCCCC2)cc1Cl
–,40 min,–,CC(C)c1ccc(SCC(=O)N2CCOCC2)cc1
> 5000 µM,–,–,Cc1ccc(S(=O)(=O)CC(=O)N2CCOCC2)cc1
> 1500 µM,–,–,c1ccc2c(c1)nc(-c1cscn1)n2CCCc1nnn[nH]1
576 µM,–,–,Cc1cc(OCC(=O)N2CCOCC2)cc(C(C)C)c1Cl
2.3 µM,–,–,CC(C)c1ccc(CCC(=O)N2CCOCC2)cc1
> 2400 µM,–,–,Cc1cc(N)cc(C)c1OCC(=O)N1CCOCC1
299 µM,–,–,O=S(=O)(Nc1ccc(Br)cc1)N1CCCCC1
–,> 60 min,2260 nM,C=CC[C@@H]1/C=C(\C)C[C@H](C)C[C@H](OC)[C@H]2O[C@@](O)(C(=O)C(=O)N3CCCC[C@H]3C(=O)O[C@H](/C(C)=C/[C@@H]3CC[C@@H](O)[C@H](OC)C3)[C@H](C)[C@@H](O)CC1=O)[C@H](C)C[C@@H]2OC [TACROLIMUS ANHYDROUS]
60 µM,–,–,c1ccc2[nH]c(-c3cscn3)nc2c1 [THIABENDAZOLE]

Compound,Kd [1],half-life [2],IC50 [3]
Cc1cc(OCC(=O)N2CC(C)OC(C)C2)cc(C)c1Cl (configuration not stated),> 5000 µM,–,–
